Screening results (PubChem)
Compounds with a hit are over-represented: about 3.7% of the library has one in this group of screens.
OX1R antag-1 – antagonists of human orexin 1 receptor (OX1R). Orexin/Hypocretin receptor type 1 (Homo sapiens), O43613. inhibition, % at 6.6 µM. actives 1.8% (n = 330,000). OX1R-expressing cells, FRET antagonist read-out. AID 485270, 2010; in the data active means inhibition mostly above about 38%, no sharp cut-off; inactive means mostly below about 40%;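 further: 0% = agonist challenge alone and 100% = reference antagonist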
Target sequence (O43613 whole entry, looked up): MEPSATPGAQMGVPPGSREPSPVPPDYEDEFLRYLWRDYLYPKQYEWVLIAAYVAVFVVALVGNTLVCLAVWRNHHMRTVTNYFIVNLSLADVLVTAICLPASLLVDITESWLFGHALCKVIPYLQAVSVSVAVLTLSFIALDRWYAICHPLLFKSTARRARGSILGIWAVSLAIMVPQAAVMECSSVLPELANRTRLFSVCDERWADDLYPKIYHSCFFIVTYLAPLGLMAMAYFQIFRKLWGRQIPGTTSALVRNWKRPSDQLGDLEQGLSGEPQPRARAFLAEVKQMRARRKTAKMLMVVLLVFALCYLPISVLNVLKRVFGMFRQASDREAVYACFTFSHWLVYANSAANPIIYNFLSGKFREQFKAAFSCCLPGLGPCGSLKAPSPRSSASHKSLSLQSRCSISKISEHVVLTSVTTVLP
CHO parental Ca – ATP-evoked calcium signal inhibitors, parental CHO, primary screen, counter-screen for OX1R antagonist project, cell-based, fluorescence, Fluo-8 calcium dye. parental CHO-K1, ATP-induced calcium, Fluo-8 fluorescence. actives 0.63% (n = 330,000). inhibition, % at 5.6 µM;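 active means inhibition above that plate's mean sample inhibition plus 3 SD, cut at about 26% in these data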;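 further: 0% = ATP-challenged DMSO wells and 100% = DMSO wells without ATP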
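Assay system: untransfected parental CHO cell line. Also added: ATP agonist challenge. Dosing: one dose, 5.6 µM nominal. Measured by: Fluo-8 fluorescence. Read-out: % inhibition. Benchmarks: ATP wells versus no-ATP DMSO wells. Repeats: no replicates.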
EP2 modulator – EP2 receptor modulators, cAMP readout, primary screen, cell-based, HTRF cAMP, PGE2 stimulation; Prostaglandin E2 receptor EP2 subtype (Homo sapiens), P43116; EP2-expressing cells, cAMP HTRF FRET, PGE2 co-stimulation; induction, % at 25 µM; actives 0.83% (n = 260,000); AID 940, 2007;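 active means compounds whose cAMP rise, as percent of the full-agonist control response, exceeds 60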;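 further: rat C6 glioma line stably carrying human EP2 under a CMV promoter; the protocol text gives 20 µM as final concentration; 100% = response of wells given 1 µM PGE2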
OX1R antag-2 – OX1R (HCRTR1) antagonists, primary screen, fluorescence, CHO/OX1R cells, Fluo-8 calcium, orexin A; inhibition, % at 5 µM; Orexin/Hypocretin receptor type 1 (Homo sapiens), O43613; Fluo-8 calcium fluorescence; actives 0.43% (n = 330,000);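 active means inhibition above its plate's threshold, mean inhibition of all tested compounds on the plate plus 3 SD, cut at about 37% in these data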;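 further: 0% = orexin A challenge wells and 100% = SB-334867-A antagonist wells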
GPR7 antag – GPR7 receptor antagonists, primary screen, cell-based, fluorescence, single concentration. inhibition, % at 4.4 µM. Neuropeptides B/W receptor type 1 (Homo sapiens), P48145. GPR7-expressing cells, fluorescence antagonist assay. actives 1.1% (n = 290,000). AID 1861, 2009; in the data active means inhibition above about 16%, passing the limit was not always enough;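 further: cells stimulated with the agonist NPW; 0% = agonist with vehicle and 100% = vehicle without agonist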
PGE2 EP2 inh – human EP2 receptor antagonists, primary screen, TR-FRET cAMP, C6 glioma cells. inhibition, % at 25 µM. actives 0.52% (n = 260,000). Prostaglandin E2 receptor EP2 subtype (Homo sapiens), P43116. C6 glioma cells expressing human EP2; cells stimulated with saturating PGE2;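 active means percent inhibition above 40 after rounding to a whole number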;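 further: rat C6 glioma host cells with rolipram phosphodiesterase inhibitor present; the protocol text gives 20 µM as final concentration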
OX1R HTRF confirm – OX1R (HCRTR1) antagonists, confirmation, cell-based, HTRF; shares compounds with OX1R antag-1; inhibition, % at 6.6 µM; OX1R-expressing cells, HTRF antagonist assay; AID 492964, 2010; actives 49% (n = 1,800); in the data active means inhibition above about 55%;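 further: CHO cells expressing OX1R stimulated with orexin A at about EC80; 0% = agonist challenge alone and 100% = reference antagonist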
CHO-K1 HTRF – signal inhibition in parental CHO-K1 cells, counter-screen for OX1R antagonist project, cell-based, HTRF; inhibition, % at 6.6 µM; shares compounds with OX1R antag-1; AID 493232, 2011; actives 48% (n = 1,800); HTRF counterscreen; in the data active means inhibition above about 17%;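 further: 0% = agonist challenge with vehicle and 100% = vehicle alone without agonist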
* marks the source's active call; other numbers are inactive results; · = no result shown.

SMILES | OX1R antag-1 | CHO parental Ca | EP2 modulator | OX1R antag-2 | GPR7 antag | PGE2 EP2 inh | OX1R HTRF confirm | CHO-K1 HTRF
O=C1c2cccc3cccc(c23)C(=O)N1/N=C/c1ccc(O)cc1O | 99* | -1 | 8 | -7 | -3 | 12 | 41 | 64*
Cc1cc(C)c(O)c(-c2cc(C(=O)NCCc3ccc(S(N)(=O)=O)cc3)[nH]n2)c1 | 98* | -3 | -75 | -18 | 19 | 8 | 19 | -1
O=C(Nc1nc(-c2ccccn2)cs1)Nc1ccc(F)cc1F | 55 | 4 | · | 2 | -4 | · | · | ·
COc1cc2c(cc1O)CC[n+]1cc3c(OC)c(OC)ccc3cc1-2 | 77* | -12 | 34 | -5 | 6 | 1 | 42 | 37*
Cc1noc(NS(=O)(=O)c2ccc(NC(=O)CSc3nc4c(cc3C#N)CCCC4)cc2)c1C | 15 | 14 | 9 | -5 | -13 | 14 | · | ·
CC(=O)c1cccc(NC(=O)CCS(=O)(=O)c2cccc3nsnc23)c1 | 89* | -25 | -3 | -30 | 5 | 10 | 33 | 25*
O=[N+]([O-])c1nn(-c2ccc(Cl)cc2)n(O)c1=NCc1ccncc1 | 84* | -16 | -40 | -21 | 8 | 2 | 41 | 54*
O=C(NCCc1ccc(Cl)cc1)C1CCCN(S(=O)(=O)N2CCCCCC2)C1 (stereo unspecified) | -6 | -20 | · | -41 | 20 | · | · | ·
CCOC(=O)N1CCC(NC(=S)Nc2ccc3nc(N4CCN(C)CC4)cc(C)c3c2)CC1 | 105* | -7 | -33 | -23 | -3 | 8 | 20 | -1
CCOc1cc(/C=C2\NC(=O)NC2=O)cc([N+](=O)[O-])c1O | 128* | -6 | -5 | -3 | -9 | 0 | 58* | 69*
CCOC(=O)c1c(COC(=O)c2ccco2)nc2ccccc2[n+]1[O-] | 107* | -24 | -6 | -13 | -3 | 23 | 53 | 28*
CC1CCCCC1NC(=O)c1nn(C)c2c1CS(=O)(=O)c1ccccc1-2 (stereo unspecified) | 7 | -9 | · | 5 | -9 | · | · | ·
Cc1oc2c(C)c3oc(=O)c4c(c3cc2c1C)CCC4 | · | · | 10 | · | -14 | 11 | · | ·
O=C(NC1CCCC1)c1ccc(S(=O)(=O)N2CCC(c3nc4ccc(Cl)cc4[nH]3)CC2)cc1 | · | · | -17 | · | · | 14 | · | ·
N#CC(C#N)=C1C=CC=CN1/C(=C\c1ccccc1Cl)C(=O)c1ccccc1 | 8 | -4 | -30 | 7 | -12 | 24 | · | ·
COc1ccc(N(CC(=O)NCCSC(C)(C)C)S(C)(=O)=O)c(OC)c1 | 6 | -8 | 12 | -10 | 9 | 6 | · | ·
O=C(Nc1cc(F)cc(F)c1)c1ccc(NCCCN2CCCCCC2)c([N+](=O)[O-])c1 | 86* | -7 | -44 | -17 | 3 | 5 | 43 | 39*
CC(NC(=O)COC(=O)c1ccc([N+](=O)[O-])s1)c1ccccc1 (stereo unspecified) | 81* | -10 | 6 | -10 | -6 | 5 | 24 | 17*
COC(=O)c1cc(C)nc2c1C(=O)C(=O)C=C2N1CCOCC1 | 99* | -8 | · | -12 | -25 | · | 79* | 114*
CCOC(=O)c1ccc(-c2c(C(=O)OCC)oc3cc(O)c(CC)cc3c2=O)o1 | 83* | -9 | 12 | 11 | -16 | 12 | 27 | 9
CCCNC(=O)C(Cc1ccccc1)NS(=O)(=O)c1cccc2nsnc12 (stereo unspecified) | 126* | -23 | 30 | -9 | -12 | 2 | 38 | 27*
O=[n+]1c2c(n([O-])c3cc(Br)ccc31)CCCC2 | 43 | -11 | -4 | -13 | -9 | 9 | · | ·
CCCCn1c(NC(C)=O)c(C#N)c2nc3ccccc3nc21 | 24 | -14 | 34 | -21 | 6 | 9 | · | ·
CCN(CC)C(=O)CSc1nnc2nnc3cc(Cl)ccc3n12 | 108* | -16 | -39 | -27 | 0 | 5 | 70* | 126*
O=C(NC1CC2(CCCCC2)Oc2ccccc21)C1CCOC1 (stereo unspecified) | · | · | -23 | · | · | · | · | ·
SMILES | OX1R antag-1 | CHO parental Ca | EP2 modulator | OX1R antag-2 | GPR7 antag | PGE2 EP2 inh | OX1R HTRF confirm | CHO-K1 HTRF
Cc1cccc(NC(=O)C2CCCN(S(=O)(=O)c3cccc4nsnc34)C2)c1 (stereo unspecified) | 91* | -13 | -11 | 13 | -2 | 7 | 57* | 9
CC1Cc2ccccc2N1C(=O)CCS(=O)(=O)c1cccc2nonc12 (stereo unspecified) | 85* | -20 | 16 | -12 | -5 | 9 | 53 | 23*
CCn1c(COc2ccccc2C)nnc1SCC(=O)Nc1cc(C)on1 | 1 | 3 | 10 | 5 | -6 | 5 | · | ·
CCOC(=O)N1CCC(NC(=S)Nc2ccc3nc(N4CCN(CC)CC4)cc(C)c3c2)CC1 | 7 | -16 | -21 | -23 | -16 | 2 | · | ·
CCN(Cc1ccccc1)c1ccc(/C=C(\C#N)c2ccccn2)cc1 | 25 | -24 | -4 | -25 | -16 | 10 | · | ·
CCOC(=O)c1cc2c(=O)n3ccccc3nc2n(CC2CCCO2)c1=NC(=O)/C=C/c1ccccc1 (stereo unspecified) | 119* | -22 | -18 | -21 | 13 | 11 | 46 | 42*
CC(=O)NCCNC(=O)c1ccc(Sc2ccccc2)c([N+](=O)[O-])c1 | 39 | -13 | -28 | -18 | -14 | 3 | · | ·
Oc1ccc(NC(=S)N=Nc2c(O)[nH]c3ccccc23)cc1 | 92* | -7 | -56 | -4 | -2 | 11 | 80* | 7
COc1ccc2nc(COC(=O)c3ccco3)c(C(C)=O)[n+]([O-])c2c1 | 125* | -28 | -5 | -6 | -2 | 7 | 32 | 35*
CC1CCC/C(=N/Nc2ccc([N+](=O)[O-])cc2[N+](=O)[O-])C1 (stereo unspecified) | 107* | -15 | 27 | -18 | -9 | 20 | 35 | 27*
Cc1ccccc1NC(=O)CCNS(=O)(=O)c1cccc2nsnc12 | 78* | -3 | · | -14 | -14 | · | 25 | 38*
Cc1oc2c(c1C(=O)O)C(=O)c1ccccc1C2=O | 97* | -6 | -41 | 0 | -13 | 14 | 72* | 86*
COC(=O)c1ccc2c(=O)[nH]c(CCl)nc2c1 | 5 | 8 | 11 | -5 | -7 | 8 | · | ·
CC(C)NC(=O)NC(=O)CSc1nncn1C | 14 | -8 | 13 | -9 | -1 | 5 | · | ·
